Assay results taken from ChEMBL document CHEMBL1150387, “Development and experimental validation of a docking strategy for the generation of kinase-targeted libraries” (J Med Chem, 2008).

Legend:
[1] = biological target: Proto-oncogene tyrosine-protein kinase Src (Homo sapiens) (UniProt P12931); assay: Inhibition of Src at 10 uM by HTRF assay relative to control
Method in brief: (§1)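 HTRF kinase assay, one panel of kinases. Inhibitor stock 50 µM in 100% DMSO; tested at 10 µM. ATP and substrate at final levels near Km. Final buffer: 50 mM Hepes/NaOH pH 7.4, 40 µM Na3VO4, 0.005% Tween-20, 1 mM DTT, MnCl2 or MgCl2 at kinase-dependent levels. Started by adding ATP/substrate. Reaction run at room temperature, time varied by kinase. Detection mix in 50 mM Hepes pH 7.4, 0.1% BSA, 150 mM KF, incubated ≥1 h at room temperature. Activity expressed as % of uninhibited control; n=2.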

[2] = biological target: T1, Tyrosine-protein kinase JAK3 (Homo sapiens) (UniProt P52333); assay: Inhibition of JAK3 at 10 uM by HTRF assay relative to control; method in brief: as §1
T1 sequence (whole entry): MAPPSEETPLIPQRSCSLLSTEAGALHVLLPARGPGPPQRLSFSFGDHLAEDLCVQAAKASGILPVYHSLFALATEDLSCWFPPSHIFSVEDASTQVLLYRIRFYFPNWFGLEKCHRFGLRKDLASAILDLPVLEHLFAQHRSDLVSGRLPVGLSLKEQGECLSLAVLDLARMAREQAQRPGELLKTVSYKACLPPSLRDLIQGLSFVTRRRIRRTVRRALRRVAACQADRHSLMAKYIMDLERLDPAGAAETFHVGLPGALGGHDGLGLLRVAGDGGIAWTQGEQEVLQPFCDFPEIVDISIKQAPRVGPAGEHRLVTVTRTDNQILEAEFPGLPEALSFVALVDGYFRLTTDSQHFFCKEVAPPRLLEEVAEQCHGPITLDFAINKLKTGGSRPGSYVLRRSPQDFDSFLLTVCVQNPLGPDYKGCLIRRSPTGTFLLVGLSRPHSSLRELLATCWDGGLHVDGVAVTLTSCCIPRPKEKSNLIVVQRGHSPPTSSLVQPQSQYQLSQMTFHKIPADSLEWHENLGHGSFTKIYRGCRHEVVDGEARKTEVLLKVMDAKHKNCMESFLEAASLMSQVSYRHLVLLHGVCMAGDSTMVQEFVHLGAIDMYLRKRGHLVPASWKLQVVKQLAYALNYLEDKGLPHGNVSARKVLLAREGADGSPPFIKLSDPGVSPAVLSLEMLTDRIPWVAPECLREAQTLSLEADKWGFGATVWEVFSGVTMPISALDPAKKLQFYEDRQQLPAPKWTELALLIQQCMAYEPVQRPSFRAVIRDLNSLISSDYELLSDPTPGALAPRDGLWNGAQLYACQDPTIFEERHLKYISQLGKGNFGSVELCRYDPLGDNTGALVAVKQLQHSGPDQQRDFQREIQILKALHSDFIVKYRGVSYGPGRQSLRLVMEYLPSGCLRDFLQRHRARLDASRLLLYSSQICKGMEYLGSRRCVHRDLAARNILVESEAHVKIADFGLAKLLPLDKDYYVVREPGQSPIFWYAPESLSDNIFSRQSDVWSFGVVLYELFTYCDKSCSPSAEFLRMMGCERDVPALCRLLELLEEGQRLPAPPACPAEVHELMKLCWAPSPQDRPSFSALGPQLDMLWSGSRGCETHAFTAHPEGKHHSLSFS

[3] = biological target: Tyrosine-protein kinase Lyn (Homo sapiens) (UniProt P07948); assay: Inhibition of Lyn at 10 uM by HTRF assay relative to control; method in brief: as §1
[4] = biological target: High affinity nerve growth factor receptor (Homo sapiens) (UniProt P04629); assay: Inhibition of TrkA at 10 uM by HTRF assay relative to control; method in brief: as §1
[5] = biological target: Mitogen-activated protein kinase 9 (Homo sapiens) (UniProt P45984); assay: Inhibition of JNK2 at 10 uM by HTRF assay relative to control; method in brief: as §1
[6] = biological target: T2, Tyrosine-protein kinase ZAP-70 (Homo sapiens) (UniProt P43403); assay: Inhibition of ZAP70 at 10 uM by HTRF assay relative to control; method in brief: as §1
T2 sequence (whole entry): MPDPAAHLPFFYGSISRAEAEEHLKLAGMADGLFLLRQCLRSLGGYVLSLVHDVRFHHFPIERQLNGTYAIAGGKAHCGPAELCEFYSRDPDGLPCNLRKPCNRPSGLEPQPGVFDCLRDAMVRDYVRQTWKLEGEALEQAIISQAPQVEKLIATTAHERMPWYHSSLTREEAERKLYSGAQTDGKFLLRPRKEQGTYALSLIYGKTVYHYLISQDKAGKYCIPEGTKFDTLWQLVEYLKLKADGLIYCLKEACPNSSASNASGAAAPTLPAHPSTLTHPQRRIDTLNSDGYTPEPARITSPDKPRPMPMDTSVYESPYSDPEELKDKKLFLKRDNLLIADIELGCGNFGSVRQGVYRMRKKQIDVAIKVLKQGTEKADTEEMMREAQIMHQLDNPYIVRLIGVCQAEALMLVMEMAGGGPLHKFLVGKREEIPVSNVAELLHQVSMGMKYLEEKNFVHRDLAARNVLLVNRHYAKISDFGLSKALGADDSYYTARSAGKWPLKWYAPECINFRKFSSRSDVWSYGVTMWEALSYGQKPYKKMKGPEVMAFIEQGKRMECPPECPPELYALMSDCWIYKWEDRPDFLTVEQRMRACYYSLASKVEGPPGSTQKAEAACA

[7] = biological target: Tyrosine-protein kinase Fes/Fps (Homo sapiens) (UniProt P07332); assay: Inhibition of FES at 10 uM by HTRF assay relative to control; method in brief: as §1
[8] = biological target: Insulin-like growth factor 1 receptor (Homo sapiens) (UniProt P08069); assay: Inhibition of IGF1R at 10 uM by HTRF assay relative to control; method in brief: as §1
[9] = Inhibition of AMPKalpha at 10 uM by HTRF assay relative to control; method in brief: as §1

Sequence of Insulin-like growth factor 1 receptor (Homo sapiens) (P08069 31-736 limits assumed): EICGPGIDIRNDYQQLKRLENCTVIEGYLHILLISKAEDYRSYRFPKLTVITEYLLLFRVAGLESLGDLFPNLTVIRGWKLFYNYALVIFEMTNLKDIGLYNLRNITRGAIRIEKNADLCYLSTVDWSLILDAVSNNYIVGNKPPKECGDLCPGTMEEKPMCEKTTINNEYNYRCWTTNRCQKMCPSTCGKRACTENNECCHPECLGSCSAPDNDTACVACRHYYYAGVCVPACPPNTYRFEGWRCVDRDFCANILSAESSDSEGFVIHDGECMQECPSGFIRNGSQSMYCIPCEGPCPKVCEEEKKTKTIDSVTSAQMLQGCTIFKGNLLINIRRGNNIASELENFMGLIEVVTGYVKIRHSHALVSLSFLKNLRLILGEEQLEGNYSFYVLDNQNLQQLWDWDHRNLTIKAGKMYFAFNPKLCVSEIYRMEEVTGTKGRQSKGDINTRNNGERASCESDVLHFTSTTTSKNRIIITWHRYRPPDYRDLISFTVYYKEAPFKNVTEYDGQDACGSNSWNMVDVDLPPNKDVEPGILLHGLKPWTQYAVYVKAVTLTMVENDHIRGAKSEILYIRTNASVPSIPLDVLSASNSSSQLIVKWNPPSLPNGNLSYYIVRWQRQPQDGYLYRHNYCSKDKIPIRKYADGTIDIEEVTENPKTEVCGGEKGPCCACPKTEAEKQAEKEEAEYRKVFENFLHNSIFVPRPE
Sequence of Insulin-like growth factor 1 receptor (Homo sapiens) (P08069 741-1367 limits assumed): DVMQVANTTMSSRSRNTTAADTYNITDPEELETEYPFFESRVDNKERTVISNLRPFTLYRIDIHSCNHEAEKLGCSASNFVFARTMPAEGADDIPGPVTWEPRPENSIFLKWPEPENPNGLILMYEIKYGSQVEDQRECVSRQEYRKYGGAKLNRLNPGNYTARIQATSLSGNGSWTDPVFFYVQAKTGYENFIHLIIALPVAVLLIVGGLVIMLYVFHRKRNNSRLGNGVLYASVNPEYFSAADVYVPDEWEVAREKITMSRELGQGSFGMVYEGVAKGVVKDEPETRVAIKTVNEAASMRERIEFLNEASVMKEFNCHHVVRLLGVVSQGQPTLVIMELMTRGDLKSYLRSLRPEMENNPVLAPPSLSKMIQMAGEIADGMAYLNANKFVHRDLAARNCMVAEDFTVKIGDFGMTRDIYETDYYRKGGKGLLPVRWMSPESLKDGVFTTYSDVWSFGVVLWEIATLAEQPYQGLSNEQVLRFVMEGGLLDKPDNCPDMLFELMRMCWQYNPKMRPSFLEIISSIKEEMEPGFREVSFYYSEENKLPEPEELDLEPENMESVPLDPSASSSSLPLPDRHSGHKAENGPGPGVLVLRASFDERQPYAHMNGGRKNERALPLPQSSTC
Sequence of Mitogen-activated protein kinase 9 (Homo sapiens) (P45984 whole entry, looked up): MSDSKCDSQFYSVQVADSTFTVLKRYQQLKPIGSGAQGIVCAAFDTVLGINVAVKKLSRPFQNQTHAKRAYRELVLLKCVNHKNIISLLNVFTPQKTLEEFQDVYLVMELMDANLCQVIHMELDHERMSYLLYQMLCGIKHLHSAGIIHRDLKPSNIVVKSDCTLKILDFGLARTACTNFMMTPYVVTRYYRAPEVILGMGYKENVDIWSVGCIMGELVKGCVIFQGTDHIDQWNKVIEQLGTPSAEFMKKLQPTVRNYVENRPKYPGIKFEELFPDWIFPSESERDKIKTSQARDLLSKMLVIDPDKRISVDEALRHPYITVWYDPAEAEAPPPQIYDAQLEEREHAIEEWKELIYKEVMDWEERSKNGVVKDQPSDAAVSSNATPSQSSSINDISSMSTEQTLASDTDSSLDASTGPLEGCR
Sequence of Tyrosine-protein kinase Lyn (Homo sapiens) (P07948 2-512 limits assumed): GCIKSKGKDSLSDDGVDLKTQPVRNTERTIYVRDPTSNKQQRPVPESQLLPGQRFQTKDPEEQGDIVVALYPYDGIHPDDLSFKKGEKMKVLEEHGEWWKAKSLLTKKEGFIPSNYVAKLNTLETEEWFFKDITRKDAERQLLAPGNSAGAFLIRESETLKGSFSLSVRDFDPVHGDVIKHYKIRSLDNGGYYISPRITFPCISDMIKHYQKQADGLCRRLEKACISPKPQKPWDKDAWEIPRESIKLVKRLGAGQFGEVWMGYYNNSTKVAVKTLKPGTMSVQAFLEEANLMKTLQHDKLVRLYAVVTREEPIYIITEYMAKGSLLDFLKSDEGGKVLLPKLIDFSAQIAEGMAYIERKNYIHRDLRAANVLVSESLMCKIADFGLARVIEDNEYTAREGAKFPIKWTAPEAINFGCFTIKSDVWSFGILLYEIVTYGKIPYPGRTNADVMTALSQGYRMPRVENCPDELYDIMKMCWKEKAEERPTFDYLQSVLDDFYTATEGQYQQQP
Sequence of Proto-oncogene tyrosine-protein kinase Src (Homo sapiens) (P12931 2-536 limits assumed): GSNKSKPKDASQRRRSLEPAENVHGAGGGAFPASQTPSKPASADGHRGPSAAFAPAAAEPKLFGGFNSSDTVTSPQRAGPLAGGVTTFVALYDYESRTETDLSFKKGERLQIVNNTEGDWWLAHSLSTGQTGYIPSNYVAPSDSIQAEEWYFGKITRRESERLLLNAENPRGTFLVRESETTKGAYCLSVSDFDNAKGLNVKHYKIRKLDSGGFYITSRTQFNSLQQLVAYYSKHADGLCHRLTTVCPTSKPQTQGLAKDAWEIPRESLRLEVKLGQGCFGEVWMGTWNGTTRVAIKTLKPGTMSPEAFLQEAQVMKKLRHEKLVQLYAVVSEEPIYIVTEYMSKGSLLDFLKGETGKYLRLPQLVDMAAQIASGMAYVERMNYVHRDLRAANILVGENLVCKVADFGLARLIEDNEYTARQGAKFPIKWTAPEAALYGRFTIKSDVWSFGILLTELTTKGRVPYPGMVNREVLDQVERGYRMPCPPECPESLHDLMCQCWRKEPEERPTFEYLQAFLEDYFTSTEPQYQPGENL
Sequence of Tyrosine-protein kinase Fes/Fps (Homo sapiens) (P07332 whole entry): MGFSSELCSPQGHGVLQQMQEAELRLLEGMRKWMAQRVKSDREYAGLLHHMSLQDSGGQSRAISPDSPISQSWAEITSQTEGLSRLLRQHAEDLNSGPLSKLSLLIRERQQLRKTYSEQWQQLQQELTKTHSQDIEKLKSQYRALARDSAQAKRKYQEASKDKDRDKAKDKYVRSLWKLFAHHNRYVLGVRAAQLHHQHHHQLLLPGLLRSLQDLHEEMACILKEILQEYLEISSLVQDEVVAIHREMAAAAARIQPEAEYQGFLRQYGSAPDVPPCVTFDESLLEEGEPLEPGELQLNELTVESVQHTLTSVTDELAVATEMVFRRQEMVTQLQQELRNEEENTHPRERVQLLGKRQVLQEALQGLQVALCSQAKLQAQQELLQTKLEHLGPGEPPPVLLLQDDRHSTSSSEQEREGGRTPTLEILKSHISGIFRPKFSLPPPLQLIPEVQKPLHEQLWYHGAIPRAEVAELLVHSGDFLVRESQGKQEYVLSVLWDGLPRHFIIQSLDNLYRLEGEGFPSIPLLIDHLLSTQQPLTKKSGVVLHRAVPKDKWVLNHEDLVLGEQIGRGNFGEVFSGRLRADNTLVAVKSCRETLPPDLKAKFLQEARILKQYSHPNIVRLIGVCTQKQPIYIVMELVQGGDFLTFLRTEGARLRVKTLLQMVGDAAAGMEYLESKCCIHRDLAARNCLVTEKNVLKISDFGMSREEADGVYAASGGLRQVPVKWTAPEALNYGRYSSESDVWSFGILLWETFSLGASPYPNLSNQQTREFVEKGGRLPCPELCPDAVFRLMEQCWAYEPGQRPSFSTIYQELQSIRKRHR
Sequence of High affinity nerve growth factor receptor (Homo sapiens) (P04629 33-796 limits assumed): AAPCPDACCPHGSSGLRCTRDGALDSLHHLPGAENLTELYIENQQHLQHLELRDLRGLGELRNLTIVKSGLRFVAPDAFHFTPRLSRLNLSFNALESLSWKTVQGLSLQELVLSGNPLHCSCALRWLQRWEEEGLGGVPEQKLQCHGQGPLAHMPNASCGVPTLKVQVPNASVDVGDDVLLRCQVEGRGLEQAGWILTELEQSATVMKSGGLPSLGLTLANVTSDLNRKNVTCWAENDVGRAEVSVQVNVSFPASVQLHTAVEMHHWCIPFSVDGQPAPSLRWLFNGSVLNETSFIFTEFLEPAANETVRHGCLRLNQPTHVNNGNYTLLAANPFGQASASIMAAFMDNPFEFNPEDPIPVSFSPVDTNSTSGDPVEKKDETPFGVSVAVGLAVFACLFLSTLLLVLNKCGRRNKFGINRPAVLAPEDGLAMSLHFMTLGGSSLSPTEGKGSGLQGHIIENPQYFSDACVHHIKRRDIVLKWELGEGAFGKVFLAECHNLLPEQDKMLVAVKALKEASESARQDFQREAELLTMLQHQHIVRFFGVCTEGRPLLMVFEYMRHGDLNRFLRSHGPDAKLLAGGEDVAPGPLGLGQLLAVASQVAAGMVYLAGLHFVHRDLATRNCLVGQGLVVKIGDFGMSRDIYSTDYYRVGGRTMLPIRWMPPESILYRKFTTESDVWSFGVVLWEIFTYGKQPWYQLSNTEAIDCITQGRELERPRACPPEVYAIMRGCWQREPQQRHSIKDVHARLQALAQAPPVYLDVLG

Row | SMILES | inhibition [1] [%] | inhibition [2] [%] | inhibition [3] [%] | inhibition [4] [%] | inhibition [5] [%] | inhibition [6] [%] | inhibition [7] [%] | inhibition [8] [%] | inhibition [9] [%]
1 | CN(C)CC(C)(C)CNC(=O)c1cccc(Nc2nccc(Nc3ccc4ncsc4c3)n2)c1 | 99 | 91 | 75 | 75 | 88 | 18 | 97 | 95 | 72
2 | O=C(CN1CCN(c2ncnc3c2CN(Cc2ccccc2)CC3)CC1)Nc1cc(F)ccc1F | 1 | 2 | 2 | 10 | 1 | 5 | 11 | 0 | 0
3 | Cc1cccc(Oc2ccnc(N3CCN(C(=O)c4c(C)noc4C)CC3)n2)c1 | 0 | 0 | 0 | 8 | 6 | 4 | 7 | 0 | 6
4 | Cc1cccc(CN2CCN(c3cc(N(C)c4cccc(C)c4)ncn3)CC2)c1 | 8 | 6 | 3 | 4 | 5 | 4 | 4 | 0 | 4
5 | O=C(NCc1ccncc1)c1cccc(Nc2cc(Nc3cccc(Br)c3)ncn2)c1 | 30 | 0 | 29 | 8 | 38 | 9 | 17 | 5 | 11
6 | COC(=O)C(CO)NC(=O)[C@@H]1CCCN1c1nccc(Oc2cccc(C)c2)n1 (some centres undefined) | 0 | 0 | 6 | 4 | 8 | 0 | 0 | 0 | 0
7 | Nc1nc(N2CCOCC2)cc(N2CCC(C(=O)NCc3cccs3)CC2)n1 | 3 | 0 | 7 | 9 | 3 | 3 | 9 | 0 | 5
8 | Cc1cccc(Oc2ccnc(N3CCC[C@H]3C(=O)NCCCn3ccnc3)n2)c1 | 0 | 7 | 1 | 7 | 7 | 2 | 2 | 8 | 9
9 | Cc1cccc(Oc2ccnc(N3CCN(CC(=O)Nc4cccc5c4CCCC5)CC3)n2)c1 | 5 | 0 | 1 | 10 | 2 | 1 | 23 | 0 | 0
10 | CN(CCc1ccccn1)C(=O)c1cccc(Nc2nccc(Nc3ccc4ncsc4c3)n2)c1 | 69 | 28 | 48 | 56 | 53 | 13 | 51 | 50 | 16
11 | Nc1nc(Nc2ccc3ncsc3c2)cc(N2CCC[C@H]2C(=O)N[C@@H](CO)c2ccccc2)n1 | 0 | 6 | 0 | 9 | 4 | 6 | 3 | 7 | 20
12 | CN(C)c1ccc(C(=O)N2CCN(c3ncnc4c3CN(Cc3ccccc3)CC4)CC2)c2ccccc12 | 0 | 7 | 0 | 7 | 1 | 2 | 2 | 0 | 0
13 | COc1cccc(Nc2cc(N3CCC[C@H]3C(=O)NCCN3CCCCC3)nc(N)n2)c1 | 1 | 0 | 8 | 8 | 3 | 2 | 4 | 1 | 0
14 | Nc1nc(Nc2ccc(C(=O)NCCc3ccncc3)cc2)cc(N2CCOCC2)n1 | 3 | 0 | 1 | 7 | 5 | 6 | 9 | 0 | 0
15 | Cc1cccc(N(C)c2cc(Nc3cccc(C(=O)N(CC(C)C)CC(C)C)c3)ncn2)c1 | 2 | 0 | 2 | 9 | 3 | 0 | 7 | 0 | 0
16 | Cc1cccc(Nc2ncnc3c2CN(C(=O)c2ccc(N(C)C)c4ccccc24)CC3)c1 | 0 | 0 | 9 | 8 | 1 | 6 | 3 | 3 | 19
